Among the data in ChEMBL document CHEMBL1135744, “Design, synthesis, and structure-activity relationship of 6-alkynylpyrimidines as potent adenosine kinase inhibitors” (J Med Chem, 2002) are IC50, NA and ED50 values, retold here.

Structures are written as SMILES. The source made the active and inactive calls. The calls are words filed in the database; no cut-off is given here.

Experiment [1] concerns IMR-32. The experiment is described as follows: Evaluated in vitro for the inhibition of Adenosine (ADO) phosphorylation in intact cells. Conditions: Homo sapiens. The experiment is classed as functional, cell-based. The method, boiled down:
(§1)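 IMR-32 human neuroblastoma cells were preincubated 10 min with compound (10^-11 to 10^-4 M), then given [U-14C]ADO (added as a 2 μM solution) for 20 min. Buffer was aspirated and cells were snap-frozen in liquid nitrogen, then thawed 20 min at room temperature. Supernatant was spotted on DE-81 disks, washed and counted by scintillation.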

Experiment [2] addresses Adenosine kinase (Rattus norvegicus, UniProt Q64640). The experiment is described as follows: Evaluated in vitro for inhibitory activity against Adenosine kinase (AK). In outline:
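Rat brain cytosol was the adenosine kinase source. The mix held 64 mM Tris-HCl pH 7.5, 0.2 mM MgCl2, 1 mM ATP and 0.2 μM [U-14C]ADO or [2-3H]ADO, incubated 15 min at 23 °C. Aliquots were spotted onto DE-81 anion-exchange disks, washed in 2 mM ammonium formate, rinsed and dried. Bound radioactivity was counted by scintillation.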

The subject of experiment [3] is IMR-32. The experiment in a line: Evaluated in vitro for the inhibition of Adenosine (ADO) phosphorylation in intact IMR-32 human neuroblastoma cells. Type of experiment: functional, cell-based. In outline:
as §1

Experiment [4] deals with Rattus norvegicus. The experiment in a line: Nociceptive paw flinching in rats assessed 30 min following an intraplantar injection of 5% formalin into the right hind paw; NA=not active uM/Kg. The experiment is classed as functional, organism-based. In outline:
(§2)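 Rats received an intraplantar injection of 5% formalin (50 μL) into the right hindpaw, and nociceptive flinching was scored 30 min afterward. Data are mean ± SEM, n = 6-8 per dose group.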

Experiment [5] concerns Rattus norvegicus. The experiment in a line: Antihyperalgesic effect in the carrageenan induced thermal hyperalgesia model uM/Kg. Type of experiment: functional, organism-based.
The species entered for experiment [6] is Rattus norvegicus. The experiment is described as follows: Nociceptive paw flinching in rats assessed 30 min following an intraplantar injection of 5% formalin into the right hind paw. The experiment is classed as functional. Conditions: 0.5 h. In outline: as §2
Experiment [7] is filed under the species Rattus norvegicus. The experiment in a line: Antihyperalgesic effect in the carrageenan induced thermal hyperalgesia model. Type of experiment: functional.
Experiment [8] relates to Rattus norvegicus. The experiment is described as follows: Nociceptive paw flinching in rats assessed 30 min following an intraplantar injection of 5% formalin into the right hind paw.; NA=not active uM/Kg. Type of experiment: functional, organism-based. In outline:
as §2

Adenosine kinase, sequence (Q64640 whole entry): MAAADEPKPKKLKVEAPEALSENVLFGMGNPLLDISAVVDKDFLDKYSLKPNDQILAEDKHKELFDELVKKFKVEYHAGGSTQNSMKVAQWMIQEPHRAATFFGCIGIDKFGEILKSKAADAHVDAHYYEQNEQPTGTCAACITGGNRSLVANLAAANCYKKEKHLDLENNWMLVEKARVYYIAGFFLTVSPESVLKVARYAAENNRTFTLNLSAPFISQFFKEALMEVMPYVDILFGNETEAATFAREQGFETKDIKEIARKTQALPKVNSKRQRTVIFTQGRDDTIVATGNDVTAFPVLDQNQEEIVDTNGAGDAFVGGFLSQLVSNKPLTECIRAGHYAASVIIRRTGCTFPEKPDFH

Consider `CN(Cc1ccc(Cl)c(Cl)c1)c1c(N)ncnc1C#Cc1ccc(N2CCOCC2)nc1`, for which the concentration for half-maximal inhibition (IC50) (in general, the concentration at which inhibition is half-maximal) turned out to be 345 nM in experiment [1] and 200 nM in experiment [2].

As for `Nc1ncnc(C#Cc2ccc(N3CCOCC3)nc2)c1Cc1cccc(Br)c1`, the values for the IC50 in experiment [3] and in experiment [2] were 1000 nM and 22 nM, respectively.

Turning to `Cc1ccccc1CN(C)c1c(N)ncnc1C#Cc1ccc(N2CCOCC2)nc1`, the NA entry in experiment [4] and in experiment [5] was “inactive” throughout. Also, the IC50 in experiment [3] is 94 nM; in experiment [2] it was 6 nM.

As for `Nc1ncnc(C#Cc2ccc(N3CCOCC3)nc2)c1CCCc1cccc(Br)c1`, the half-maximal inhibitory concentration (IC50) in experiment [1] was determined as 580 nM; in experiment [2], 3.5 nM.

Regarding `Nc1ncnc(C#Cc2ccc(N3CCOCC3)nc2)c1CN1CCc2ccccc2C1`, the IC50 worked out at 1000 nM in experiment [3] and 40 nM in experiment [2].

As for `Nc1ncnc(C#Cc2ccc(N3CCOCC3)nc2)c1Cc1ccccc1`, the ED50 (in general, the midpoint of the dose-response relation) in experiment [6] came out at 30 µmol/kg. Also, the 50% inhibitory concentration (IC50) in experiment [3] was 700 nM; in experiment [2], 40 nM.

Regarding `CN(Cc1ccccc1Cl)Cc1c(N)ncnc1C#Cc1ccc(N2CCOCC2)nc1`, the ED50 is 30 µmol/kg in experiment [6] and above 30 µmol/kg in experiment [7]. The IC50 in experiment [3] worked out at 146 nM; in experiment [2], 5 nM.

As to `Nc1ncnc(C#Cc2ccc(N3CCOCC3)nc2)c1CCCc1cccnc1`, in experiment [8], the NA result was “inactive”. Moreover, the 50% inhibitory concentration (IC50) in experiment [3] came to 94 nM; in experiment [2], 4 nM.

As to `Nc1ncnc(C#Cc2ccc(N3CCOCC3)nc2)c1CCCc1ccccc1`, the median effective dose (ED50) is 8 µmol/kg in experiment [6] and above 30 µmol/kg in experiment [7]. The IC50 in experiment [3] came out at 70 nM; in experiment [2], 2.5 nM.

On to `Nc1ncnc(C#Cc2ccc(N3CCOCC3)nc2)c1CCCc1ccccc1Cl`, for which the IC50 in experiment [1] is 188 nM; in experiment [2], 2.5 nM.

On to `CN(c1cccc(Br)c1)c1c(N)ncnc1C#Cc1ccc(N2CCOCC2)nc1`, for which the IC50 is 280 nM in experiment [3] and 28 nM in experiment [2].

Turning to `CN(Cc1ccccc1C(F)(F)F)c1c(N)ncnc1C#Cc1ccc(N2CCOCC2)nc1`, the IC50 is 276 nM in experiment [1] and 40 nM in experiment [2].

Regarding `Nc1ncnc(C#Cc2ccc(N3CCOCC3)nc2)c1CCCc1ccc(Br)cc1`, the values for the concentration for half-maximal inhibition (IC50) in experiment [1] and in experiment [2] were 565 nM and 2 nM, respectively.

With `Nc1cc(C#Cc2ccc(N3CCOCC3)nc2)ncn1`, the IC50 in experiment [3] is above 1000 nM; in experiment [2] it was 120 nM.

Take `CN(Cc1ccc(Cl)cc1)c1c(N)ncnc1C#Cc1ccc(N2CCOCC2)nc1`: the results for the IC50 in experiment [1] and in experiment [2] were 360 nM and 106 nM, respectively.

Turning to `CN(Cc1ccccc1)Cc1c(N)ncnc1C#Cc1ccc(N2CCOCC2)nc1`, the NA result in experiment [8] was “inactive”. Further, the 50% effect level in experiment [7] (ED50) was put at a dose of 5 µmol/kg. The IC50 in experiment [3] was found to be 118 nM; in experiment [2], 2 nM.

Take `CN(Cc1ccccc1)c1c(N)ncnc1C#Cc1ccc(N2CCOCC2)nc1`: the ED50 in experiment [6] and in experiment [7] was 10 µmol/kg throughout. The values for the IC50 in experiment [3] and in experiment [2] were 124 nM and 30 nM, respectively.

With `CN(Cc1ccc2ccccc2c1)c1c(N)ncnc1C#Cc1ccc(N2CCOCC2)nc1`, the IC50 worked out at 388 nM in experiment [3] and 246 nM in experiment [2].

Regarding `CN(Cc1ccccc1Cl)c1c(N)ncnc1C#Cc1ccc(N2CCOCC2)nc1`, the median effective dose (ED50) in experiment [6] came out at 10 µmol/kg; in experiment [7] it was 3 µmol/kg. In addition, the figures for the half-inhibitory concentration (IC50) in experiment [3] and in experiment [2] were 100 nM and 15 nM, respectively.

`COc1ccc(CCCc2c(N)ncnc2C#Cc2ccc(N3CCOCC3)nc2)cc1`: the ED50 is 20 µmol/kg in experiment [6] and above 30 µmol/kg in experiment [7]. In addition, the IC50 in experiment [3] is 198 nM; in experiment [2], 3.5 nM.

For the compound `CN(Cc1ccc(Br)cc1)c1c(N)ncnc1C#Cc1ccc(N2CCOCC2)nc1`, the results for the IC50 in experiment [1] and in experiment [2] were 515 nM and 90 nM, respectively.

On to `CN(Cc1cccc(Br)c1)c1c(N)ncnc1C#Cc1ccc(N2CCOCC2)nc1`, for which the results for the concentration for half-maximal inhibition (IC50) in experiment [1] and in experiment [2] were 725 nM and 5 nM, respectively.

For `Nc1ncnc(C#Cc2ccc(N3CCOCC3)nc2)c1CCc1ccccc1`, the IC50 was found to be 220 nM in experiment [1] and 4.5 nM in experiment [2].

For the compound `Nc1ncnc(C#Cc2ccc(N3CCOCC3)nc2)c1CCCCc1ccccc1`, the IC50 in experiment [1] was above 1000 nM; in experiment [2], 45 nM.

Regarding `Nc1ncnc(C#Cc2ccc(N3CCOCC3)nc2)c1CCCc1ccncc1`, in experiment [8], the NA result is “inactive”. The same compound registered an ED50 in experiment [7] of 46 µmol/kg. The IC50 in experiment [3] is 46 nM; in experiment [2], 4 nM.

As for `CN(Cc1cccc(Cl)c1)c1c(N)ncnc1C#Cc1ccc(N2CCOCC2)nc1`, the IC50 was determined as 225 nM in experiment [1] and 22 nM in experiment [2]. The NA entry in experiment [8] and in experiment [5] was “inactive” throughout.
